Measurements from article PMC3306481 (Clinical Cancer Research, 2012).
Where two headings read alike, the source gives them in different places.

What was measured:
[1] = for Maximum tolerated dose (MTD): 21-day cycles (DL 7)
[2] = test system: refractory solid tumors and lymphoid malignancies; assay: Phase I trial: tumor response by RECIST 1.0; type: in vivo, human
[3] = Veliparib plasma pharmacokinetics; type: in vivo, human
Summary of the method: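 The oral test compound was dosed once daily at 20–60 mg with oral alkylator 50 or 100 mg daily. Plasma was sampled pre-dose and 0.5, 1, 1.5, 2, 3, 4, 6, 8 and 24 h post-dose on cycle 1 day 1 and on the last dosing day (7, 14 or 21). Blood was spun at 1,000 × g and plasma held at -70°C. Levels were read by LC-MS validated to FDA guidelines. Days were compared by two-tailed paired exact Wilcoxon test, with P < 0.05 taken as significant.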

[4] = test system: poly(ADP-ribose) (PAR), a product of PARP; assay: PAR levels in tumor biopsies; type: in vivo, human; settings: all five patients with paired pre- and post-dose biopsies, after 7 or 21 days of treatment; with cyclophosphamide
[5] = test system: γH2AX; assay: γH2AX levels in circulating tumor cells; type: in vivo, human; settings: day 2 of cycle 1; of nine patients with detectable CTCs; with cyclophosphamide
Summary of the method: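 During cycle 1, patients took the oral test compound once daily (20–60 mg) with daily oral alkylator (50 or 100 mg). Circulating tumour cells were scored for γH2AX positivity by a validated immunofluorescence assay run to standard operating procedures and compared with each patient's baseline.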

[6] = high-dose veliparib, preclinical model; cited from earlier work
[7] = studies conducted with veliparib; cited from earlier work
[8] = test system: PARP; settings: 24 hours after a single 50 mg dose; phase 0 trial; cited from earlier work

Row | Compound | Maximum tolerated dose (MTD) ([1]; cyclophosphamide daily with veliparib 60 mg daily) [mg] | Total No. of cycles ([2]; partial response, patient 15, breast cancer, dose level 5, with cyclophosphamide) [cycles] | Patients with prolonged stable disease among patients with known BRCA mutations ([2]; thirteen patients with known BRCA mutations, with cyclophosphamide) | Patients with partial response ([2]; veliparib with metronomic cyclophosphamide, 35 patients enrolled, RECIST 1.0) | Changes in PK parameters between baseline and day 7, 14, or 21 ([3]; co-administered metronomic cyclophosphamide) | half-life ([3]; human, plasma, oral) [h] | PK behavior of veliparib at DL 5 compared with other DLs ([3]; three patients on DL 5 (100 mg cyclophosphamide)) | Decrease in PAR levels in tumor biopsies [4] | Patients with an increased percentage of γH2AX-positive CTCs [5] | Tolerability of the study regimen ([1]; in vivo) | Maximum tolerated dose (MTD) ([1]; veliparib daily with cyclophosphamide 50 mg daily) [mg] | Seizures [6] | Cardiac toxicity related to study drug [7] | Inhibition of PARP activity in tumor biopsies [8]
1 | O=P1(N(CCCl)CCCl)NCCCO1 (centres unmarked) [cyclophosphamide] | 50 | – | – | – | – | – | – | – | – | – | – | – | – | –
2 | C[C@]1(c2nc3c(C(N)=O)cccc3[nH]2)CCCN1 [veliparib, Veliparib] | – | 4 | three | Seven | No statistically significant changes | 5 ± 1.5 | not different | greater than 80% | Seven | well tolerated | 60 | caused seizures | no indication of cardiac toxicity | greater than 48%
